According to ChEMBL document CHEMBL3739303, “Targeting the Src Homology 2 (SH2) Domain of Signal Transducer and Activator of Transcription 6 (STAT6) with Cell-Permeable, Phosphatase-Stable Phosphopeptide Mimics Potently Inhibits Tyr641 Phosphorylation and Transcriptional Activity” (J Med Chem, 2015):
Peptide text beside a SMILES is read from it.

Target: T1, Signal transducer and activator of transcription 6 (Homo sapiens, UniProt P42226)
T1 sequence (P42226 whole entry): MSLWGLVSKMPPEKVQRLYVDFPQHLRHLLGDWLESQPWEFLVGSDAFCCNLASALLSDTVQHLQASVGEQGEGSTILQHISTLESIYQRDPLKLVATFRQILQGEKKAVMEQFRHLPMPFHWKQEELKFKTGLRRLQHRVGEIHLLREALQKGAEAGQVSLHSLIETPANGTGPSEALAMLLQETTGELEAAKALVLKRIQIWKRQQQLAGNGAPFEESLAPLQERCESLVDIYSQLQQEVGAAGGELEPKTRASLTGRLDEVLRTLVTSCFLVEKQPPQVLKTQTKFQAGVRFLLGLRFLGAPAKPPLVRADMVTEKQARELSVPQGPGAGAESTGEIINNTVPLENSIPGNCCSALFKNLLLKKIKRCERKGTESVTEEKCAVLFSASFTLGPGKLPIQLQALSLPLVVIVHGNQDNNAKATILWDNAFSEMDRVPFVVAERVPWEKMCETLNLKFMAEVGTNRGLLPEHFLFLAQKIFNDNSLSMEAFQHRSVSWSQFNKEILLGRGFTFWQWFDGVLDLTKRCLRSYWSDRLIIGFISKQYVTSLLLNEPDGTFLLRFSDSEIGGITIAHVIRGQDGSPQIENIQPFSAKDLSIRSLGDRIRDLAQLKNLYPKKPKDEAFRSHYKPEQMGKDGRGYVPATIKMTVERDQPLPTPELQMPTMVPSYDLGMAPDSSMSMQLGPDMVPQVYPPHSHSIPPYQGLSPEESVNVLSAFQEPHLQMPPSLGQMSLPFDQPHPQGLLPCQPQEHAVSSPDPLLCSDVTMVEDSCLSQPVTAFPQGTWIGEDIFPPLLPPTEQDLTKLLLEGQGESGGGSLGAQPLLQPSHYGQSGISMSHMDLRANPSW
Experiment: Inhibition of STAT6 (unknown origin) expressed in Escherichia coli using FAM-Ala-pTyr-Lys-ProPhe-Gln-Asp-Leu-Ile-NH2 as substrate by fluorescence polarization assay
Procedure, shortened: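 His6-tagged STAT6 construct (coiled-coil, DNA-binding, linker and SH2 domains), purified by nickel IMAC; competitive FP binding. STAT6 at 480 nM mixed with 20 nM FAM-labelled phosphopeptide probe, then equal volume of serially diluted peptides (from 200 μM) added. Buffer: 50 mM NaCl, 10 mM Hepes, 1 mM Na4EDTA, 2 mM DTT, 1% NP-40. mP plotted against log concentration; IC50 by nonlinear regression; triplicate, three probe preparations; mean ± SD.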

| Compound | IC50 |
| --- | --- |
| C/C(=C\C(=O)N[C@H](C(=O)N1CCCC1/C=C/c1ccccc1)C(C)(C)C)c1ccc(OP(=O)(O)O)cc1 (stereo partly drawn) | 3430 nM |
| CC(=O)N[C@@H](Cc1ccc(OP(=O)(O)O)cc1)C(=O)N[C@@H](CCCCN)C(=O)N1CCC[C@H]1C(=O)N[C@@H](Cc1ccccc1)C(=O)N[C@@H](CCC(N)=O)C(N)=O (HELM PEPTIDE1{[ac].[O=C([C@H](Cc1ccc(OP(=O)(O)O)cc1)N[*:1])[*:2]].K.P.F.Q.[am]}$$$$V2.0) | 4200 nM |
| CC[C@H](C)[C@H](NC(=O)[C@H](CC(C)C)NC(=O)[C@H](CC(=O)O)NC(=O)[C@H](CCC(N)=O)NC(=O)[C@H](Cc1ccccc1)NC(=O)[C@@H]1CCCN1C(=O)[C@H](CCCCN)NC(=O)[C@H](Cc1ccc(OP(=O)(O)O)cc1)NC(C)=O)C(N)=O (HELM PEPTIDE1{[ac].[O=C([C@H](Cc1ccc(OP(=O)(O)O)cc1)N[*:1])[*:2]].K.P.F.Q.D.L.I.[am]}$$$$V2.0) | 1800 nM |
| C/C(=C\C(=O)N[C@H](C(=O)N(C)CC(=O)N(C)c1ccccc1)C(C)(C)C)c1ccc(OP(=O)(O)O)cc1 | 270 nM |
| CC(=O)N[C@@H](Cc1ccc(OP(=O)(O)O)cc1)C(=O)N[C@@H](CCCCN)C(=O)N1CCC[C@H]1C(=O)N[C@@H](Cc1ccccc1)C(=O)N[C@@H](CCC(N)=O)C(=O)N[C@@H](CC(=O)O)C(N)=O (HELM PEPTIDE1{[ac].[O=C([C@H](Cc1ccc(OP(=O)(O)O)cc1)N[*:1])[*:2]].K.P.F.Q.D.[am]}$$$$V2.0) | 4500 nM |
| CC(=O)N[C@@H](Cc1ccc(OP(=O)(O)O)cc1)C(=O)N[C@@H](CCCCN)C(=O)N1CCC[C@H]1C(=O)N[C@@H](Cc1ccccc1)C(=O)N[C@@H](CCC(N)=O)C(=O)N[C@@H](CC(=O)O)C(=O)N[C@@H](CC(C)C)C(N)=O (HELM PEPTIDE1{[ac].[O=C([C@H](Cc1ccc(OP(=O)(O)O)cc1)N[*:1])[*:2]].K.P.F.Q.D.L.[am]}$$$$V2.0) | 2400 nM |
| C/C(=C\C(=O)N[C@H](C(=O)N1CCCC1/C=C/CCc1ccccc1)C(C)(C)C)c1ccc(OP(=O)(O)O)cc1 (stereo partly drawn) | 540 nM |
| CC(C)(C)[C@H](NC(=O)/C=C/c1ccc(OP(=O)(O)O)cc1)C(=O)N1CCC[C@H]1C(=O)N(c1ccccc1)c1ccc(I)cc1 | 44 nM |
| CC(=O)N[C@@H](Cc1ccc(OP(=O)(O)O)cc1)C(=O)N[C@@H](CCCCN)C(=O)N1CCC[C@H]1C(=O)N[C@@H](Cc1ccccc1)C(N)=O (HELM PEPTIDE1{[ac].[O=C([C@H](Cc1ccc(OP(=O)(O)O)cc1)N[*:1])[*:2]].K.P.F.[am]}$$$$V2.0) | 6100 nM |
| CC(=O)N[C@@H](Cc1ccc(OP(=O)(O)O)cc1)C(=O)N[C@@H](CCCCN)C(=O)N1CCC[C@H]1C(N)=O (HELM PEPTIDE1{[ac].[O=C([C@H](Cc1ccc(OP(=O)(O)O)cc1)N[*:1])[*:2]].K.P.[am]}$$$$V2.0) | 5200 nM |
| C/C(=C\C(=O)N[C@H](C(=O)N1CCC[C@H]1C(=O)N(C)c1ccccc1)C(C)(C)C)c1ccc(OP(=O)(O)O)cc1 | 120 nM |
| CN(C(=O)[C@@H]1CCCN1C(=O)[C@@H](NC(=O)/C=C/c1ccc(OP(=O)(O)O)cc1)C(C)(C)C)c1ccccc1 | 870 nM |
| C/C(=C\C(=O)N[C@H](C(=O)N(C)[C@@H](C)C(=O)N(C)c1ccccc1)C(C)(C)C)c1ccc(OP(=O)(O)O)cc1 | 480 nM |
| C/C(=C\C(=O)N[C@H](C(=O)N1CCC[C@H]1C(=O)NCc1ccccc1)C(C)(C)C)c1ccc(OP(=O)(O)O)cc1 | 340 nM |
| CC(C)(C)[C@H](NC(=O)c1cc2cc(OP(=O)(O)O)ccc2[nH]1)C(=O)N1CCC[C@H]1C(=O)N(c1ccccc1)c1ccc(I)cc1 | 140 nM |
| CC(C)(C)[C@H](NC(=O)/C=C/c1ccc(OP(=O)(O)O)cc1)C(=O)N1CCC[C@H]1C(=O)Nc1ccccc1 | 1250 nM |
| C/C(=C\C(=O)N[C@H](C(=O)N1CCCC1CCCCc1ccccc1)C(C)(C)C)c1ccc(OP(=O)(O)O)cc1 (stereo partly drawn) | 1070 nM |
| C/C(=C\C(=O)N[C@H](C(=O)N1CCCC1CN(C)c1ccccc1)C(C)(C)C)c1ccc(OP(=O)(O)O)cc1 (stereo partly drawn) | 410 nM |
| NCCCC[C@H](NC(=O)[C@H](Cc1ccc(OP(=O)(O)O)cc1)NC(=O)/C=C/c1ccccc1)C(=O)N1CCC[C@H]1C(=O)N[C@@H](Cc1ccccc1)C(N)=O (HELM PEPTIDE1{[O=C(/C=C/c1ccccc1)[*:2]].[O=C([C@H](Cc1ccc(OP(=O)(O)O)cc1)N[*:1])[*:2]].K.P.F.[am]}$$$$V2.0) | 6600 nM |
| C/C(=C\C(=O)N[C@H](C(=O)N1CCC[C@H]1C(=O)N(C)C)C(C)(C)C)c1ccc(OP(=O)(O)O)cc1 | 740 nM |
| C/C(=C\C(=O)N[C@H](C(=O)N1CCC[C@H]1C(=O)NCCc1ccccc1)C(C)(C)C)c1ccc(OP(=O)(O)O)cc1 | 250 nM |
| C/C(=C\C(=O)N[C@H](C(=O)N1CCC[C@H]1C(=O)N(c1ccccc1)c1ccc(I)cc1)C(C)(C)C)c1ccc(OP(=O)(O)O)cc1 | 28 nM |
| NCCCC[C@H](NC(=O)/C=C/c1ccc(OP(=O)(O)O)cc1)C(=O)N1CCC[C@H]1C(=O)N[C@@H](Cc1ccccc1)C(N)=O | 8600 nM |
